Results published in ChEMBL document CHEMBL2163252, “Azapeptide analogues of the growth hormone releasing peptide 6 as cluster of differentiation 36 receptor ligands with reduced affinity for the growth hormone secretagogue receptor 1a” (J Med Chem, 2012).
Starred links: 1 amine or outer side, 2 acyl side, 3 side chain; linkers in the order of their positions; H or OH if unused. Non-standard residues stand in square brackets, D forms with d. Residues, ends and D or L forms follow the SMILES beside them. Haic = O=C1[C@@H](N[*:1])CCc2cccc3c2N1[C@H](C(=O)[*:2])C3; dTrp(2-Me) = Cc1[nH]c2ccccc2c1C[C@@H](N)C(=O)O; azaPhe = O=C(N(Cc1ccccc1)N[*:1])[*:2]; azaLeu = CC(C)CN(N[*:1])C(=O)[*:2]; azaGly = NNC(=O)O

Experiments:
[1] = Antiangiogenic effect in […] mouse microvascular choroid explants assessed as choroid sprouting at 10^-7 M after 4 days (reference value: 53%); assay type: functional
[2] = target: Growth hormone secretagogue receptor type 1 (Homo sapiens, UniProt Q92847); test: Displacement of [125I]ghrelin expressed in LLC-PK1 cells incubated for 1 hr by gamma counting method; assay type: cell-based
Procedure, shortened: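 Membranes from LLC-PK1 cells transiently transfected with GHS-R1a (CaPO₄; harvested 24 h later; freeze/thaw lysis, 10000g), 10 μg protein/tube. Incubated with ¹²⁵I-ghrelin (40,000 cpm) and competitor 10⁻¹² to 10⁻⁵ M, 1 h at RT, in Tris/MgCl₂/EDTA/bacitracin buffer pH 7.3. Nonspecific binding set with 10⁻⁵ M competitor. Bound separated by filtration on PEI-soaked GF/C filters, gamma counted.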

[3] = target: Platelet glycoprotein 4 (Rattus norvegicus, UniProt Q07969); test: Displacement of photoactivatable [125I]-Tyr-Bpa-Ala-Hexarelin from CD36 in Sprague-Dawley rat cardiac membranes incubated for 60 mins by densitometry; assay type: cell membranes, Membrane
Platelet glycoprotein 4, sequence (Q07969 whole entry): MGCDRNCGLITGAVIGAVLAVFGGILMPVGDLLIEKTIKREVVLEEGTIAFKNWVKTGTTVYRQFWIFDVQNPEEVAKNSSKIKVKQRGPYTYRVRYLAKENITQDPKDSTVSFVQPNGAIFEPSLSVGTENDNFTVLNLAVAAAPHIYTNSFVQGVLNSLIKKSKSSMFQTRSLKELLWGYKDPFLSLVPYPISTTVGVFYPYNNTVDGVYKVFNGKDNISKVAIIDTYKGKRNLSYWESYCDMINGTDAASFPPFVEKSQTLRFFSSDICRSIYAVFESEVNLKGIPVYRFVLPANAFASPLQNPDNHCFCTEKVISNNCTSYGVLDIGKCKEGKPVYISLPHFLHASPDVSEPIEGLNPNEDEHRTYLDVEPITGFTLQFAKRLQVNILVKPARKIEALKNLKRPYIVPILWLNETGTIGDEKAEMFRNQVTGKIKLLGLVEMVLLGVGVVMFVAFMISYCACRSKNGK

Growth hormone secretagogue receptor type 1, sequence (Q92847 whole entry): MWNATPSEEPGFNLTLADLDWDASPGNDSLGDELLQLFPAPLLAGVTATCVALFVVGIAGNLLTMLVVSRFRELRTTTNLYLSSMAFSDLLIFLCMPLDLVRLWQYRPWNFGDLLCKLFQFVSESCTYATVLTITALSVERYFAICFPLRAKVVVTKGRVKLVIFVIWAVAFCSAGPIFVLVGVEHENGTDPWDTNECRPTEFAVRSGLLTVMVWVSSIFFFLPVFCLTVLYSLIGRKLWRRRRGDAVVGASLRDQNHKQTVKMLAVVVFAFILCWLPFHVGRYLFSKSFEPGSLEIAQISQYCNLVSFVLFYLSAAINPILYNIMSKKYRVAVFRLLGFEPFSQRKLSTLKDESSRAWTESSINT

Row | Structure (SMILES) | Activity [1] [%] | IC50 [2] [µM] | IC50 [3] [µM]
1 | Cc1[nH]c2ccccc2c1C[C@@H](NC(=O)[C@@H]1Cc2cccc3c2N1C(=O)[C@@H](N)CC3)C(=O)N[C@H](CCCCN)C(=O)N[C@@H](Cc1c[nH]c2ccccc12)C(=O)N[C@H](Cc1ccccc1)C(=O)N[C@@H](CCCCN)C(N)=O (Haic-[dTrp(2-Me)][dK]W[dF]K-NH2) | 3 | 0.75 | 1.11
2 | C[C@H](N)C(=O)N[C@H](Cc1c[nH]c2ccccc12)C(=O)NNC(=O)N[C@@H](Cc1c[nH]c2ccccc12)C(=O)N[C@H](Cc1ccccc1)C(=O)N[C@@H](CCCCN)C(N)=O (H-A[dW][azaGly]W[dF]K-NH2) | 72 |  | 6.06
3 | CC(C)CN(NC(=O)[C@@H](Cc1c[nH]c2ccccc12)NC(=O)[C@@H](N)Cc1cnc[nH]1)C(=O)N[C@@H](Cc1c[nH]c2ccccc12)C(=O)N[C@H](Cc1ccccc1)C(=O)N[C@@H](C)C(N)=O (H-H[dW][azaLeu]W[dF]A-NH2) | 25 |  | 7.59
4 | C[C@H](N)C(=O)N[C@H](Cc1c[nH]c2ccccc12)C(=O)N[C@@H](C)C(=O)NN(Cc1ccccc1)C(=O)N[C@H](Cc1ccccc1)C(=O)N[C@@H](CCCCN)C(N)=O (H-A[dW]A[azaPhe][dF]K-NH2) | 105 | > 10 | 7.58
5 | C[C@H](N)C(=O)NN(Cc1ccccc1)C(=O)N[C@@H](C)C(=O)N[C@@H](Cc1c[nH]c2ccccc12)C(=O)N[C@H](Cc1ccccc1)C(=O)N[C@@H](CCCCN)C(N)=O (H-A[azaPhe]AW[dF]K-NH2) | 28 | > 10 | 42.7
6 | CC(C)CN(NC(=O)[C@H](N)Cc1c[nH]c2ccccc12)C(=O)N[C@@H](Cc1c[nH]c2ccccc12)C(N)=O | 47 | > 10 | > 10
